Assay results: ChEMBL document CHEMBL4610021, “Synthesis and immunostimulatory activity of sugar-conjugated TLR7 ligands” (Bioorg Med Chem Lett, 2020)
pEC50: −log10 of the molar value.

How the values were obtained:
Format in all cases: cell-based
[1] = target: T1, Toll-like receptor 7 (Mus musculus, UniProt P58681); test: Agonist activity at TLR7 in mouse BMDC cells assessed as immunostimulatory activity by measuring increase in IL6 secretion incubated for 18 hrs by ELISA
T1 sequence (P58681 whole entry): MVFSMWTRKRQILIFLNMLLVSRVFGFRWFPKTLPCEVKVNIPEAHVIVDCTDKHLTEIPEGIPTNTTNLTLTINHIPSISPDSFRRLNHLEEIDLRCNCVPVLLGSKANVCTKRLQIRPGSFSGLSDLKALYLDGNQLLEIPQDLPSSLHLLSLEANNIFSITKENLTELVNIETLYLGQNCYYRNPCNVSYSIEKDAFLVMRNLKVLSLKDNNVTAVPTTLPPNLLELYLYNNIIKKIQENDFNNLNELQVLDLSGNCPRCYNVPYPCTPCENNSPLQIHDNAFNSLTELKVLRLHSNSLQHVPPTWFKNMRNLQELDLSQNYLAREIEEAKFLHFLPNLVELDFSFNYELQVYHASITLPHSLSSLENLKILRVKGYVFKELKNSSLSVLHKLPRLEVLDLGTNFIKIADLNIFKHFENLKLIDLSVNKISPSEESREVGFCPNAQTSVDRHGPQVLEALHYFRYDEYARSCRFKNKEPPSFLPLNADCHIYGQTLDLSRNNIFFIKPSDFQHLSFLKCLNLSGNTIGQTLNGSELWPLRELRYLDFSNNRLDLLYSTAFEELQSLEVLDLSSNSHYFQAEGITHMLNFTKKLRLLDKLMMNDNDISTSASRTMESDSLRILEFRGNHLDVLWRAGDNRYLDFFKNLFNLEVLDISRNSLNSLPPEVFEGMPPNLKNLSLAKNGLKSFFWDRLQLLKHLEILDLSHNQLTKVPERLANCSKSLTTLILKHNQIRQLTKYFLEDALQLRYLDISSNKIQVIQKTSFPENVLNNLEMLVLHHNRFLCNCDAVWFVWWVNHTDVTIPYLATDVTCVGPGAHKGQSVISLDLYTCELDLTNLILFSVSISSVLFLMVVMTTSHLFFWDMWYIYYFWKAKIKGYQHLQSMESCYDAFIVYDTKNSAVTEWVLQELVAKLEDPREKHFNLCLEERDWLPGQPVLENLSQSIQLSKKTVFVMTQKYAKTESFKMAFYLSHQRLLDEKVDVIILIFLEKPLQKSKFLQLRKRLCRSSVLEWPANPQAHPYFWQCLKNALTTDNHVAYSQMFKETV
How it was run: (§1)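 Primary murine bone marrow-derived dendritic cells plated at 1×10^5 cells/well and exposed to serially diluted compound; 0.25% DMSO vehicle. IL-6 in supernatant measured by ELISA. EC50 calculated by curve fitting; Emax expressed as % relative to the unconjugated reference ligand. Means ± SD of triplicate, representative of three independent experiments.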

[2] = target: T2, Toll-like receptor 7 (Mus musculus) (UniProt P58681); test: Agonist activity at TLR7 in mouse RAW264.7 cells assessed as immunostimulatory activity by measuring increase in TNFalpha secretion incubated for 18 hrs by ELISA relative to 1V209
T2 sequence (whole entry): T1 sequence (P58681 whole entry)
How it was run: (§2)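 Murine RAW264.7 macrophages plated at 1×10^4 cells/well, incubated 18 h with serially diluted compound; 0.25% DMSO vehicle. TNF-α in culture supernatant measured by ELISA. EC50 calculated by curve fitting; Emax as % of unconjugated reference ligand. Means ± SD of triplicate, representative of three independent experiments.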

[3] = target: T2, Toll-like receptor 7 (Mus musculus); test: Agonist activity at TLR7 in mouse BMDC cells assessed as immunostimulatory activity by measuring increase in IL6 secretion incubated for 18 hrs by ELISA relative to 1V209; how it was run: as §1
[4] = target: T1, Toll-like receptor 7; test: Agonist activity at TLR7 in mouse RAW264.7 cells assessed as immunostimulatory activity by measuring increase in TNFalpha secretion incubated for 18 hrs by ELISA; how it was run: as §2
[5] = target: T1, Toll-like receptor 7; test: Agonist activity at TLR7 in mouse RAW264.7 cells assessed as immunostimulatory activity by measuring increase in TNFalpha secretion incubated for 6 hrs in absence of actin polymerization inhibitor cytochalasin D by ELISA
How it was run: (§3)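 RAW264.7 cells seeded at 1.5×10^4 cells/well, pre-incubated with or without 1 μM cytochalasin D, then exposed 6 h to serially diluted compound. TNF-α and IL-6 in supernatants determined by ELISA. Means ± SD of triplicate, representative of three independent experiments.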

[6] = target: T1, Toll-like receptor 7; test: Agonist activity at TLR7 in mouse RAW264.7 cells assessed as immunostimulatory activity by measuring increase in TNFalpha secretion preincubated with actin polymerization inhibitor cytochalasin D followed by incubation with compound for 6 hrs by ELISA; how it was run: as §3
[7] = target: T3, Toll-like receptor 7 (Homo sapiens) (UniProt Q9NYK1); test: Agonist activity at TLR7 in human PBMC cells assessed as immunostimulatory activity by measuring fold increase in TNFalpha secretion at 10 uM incubated for 18 hrs by ELISA relative to 1V209
T3 sequence (whole entry): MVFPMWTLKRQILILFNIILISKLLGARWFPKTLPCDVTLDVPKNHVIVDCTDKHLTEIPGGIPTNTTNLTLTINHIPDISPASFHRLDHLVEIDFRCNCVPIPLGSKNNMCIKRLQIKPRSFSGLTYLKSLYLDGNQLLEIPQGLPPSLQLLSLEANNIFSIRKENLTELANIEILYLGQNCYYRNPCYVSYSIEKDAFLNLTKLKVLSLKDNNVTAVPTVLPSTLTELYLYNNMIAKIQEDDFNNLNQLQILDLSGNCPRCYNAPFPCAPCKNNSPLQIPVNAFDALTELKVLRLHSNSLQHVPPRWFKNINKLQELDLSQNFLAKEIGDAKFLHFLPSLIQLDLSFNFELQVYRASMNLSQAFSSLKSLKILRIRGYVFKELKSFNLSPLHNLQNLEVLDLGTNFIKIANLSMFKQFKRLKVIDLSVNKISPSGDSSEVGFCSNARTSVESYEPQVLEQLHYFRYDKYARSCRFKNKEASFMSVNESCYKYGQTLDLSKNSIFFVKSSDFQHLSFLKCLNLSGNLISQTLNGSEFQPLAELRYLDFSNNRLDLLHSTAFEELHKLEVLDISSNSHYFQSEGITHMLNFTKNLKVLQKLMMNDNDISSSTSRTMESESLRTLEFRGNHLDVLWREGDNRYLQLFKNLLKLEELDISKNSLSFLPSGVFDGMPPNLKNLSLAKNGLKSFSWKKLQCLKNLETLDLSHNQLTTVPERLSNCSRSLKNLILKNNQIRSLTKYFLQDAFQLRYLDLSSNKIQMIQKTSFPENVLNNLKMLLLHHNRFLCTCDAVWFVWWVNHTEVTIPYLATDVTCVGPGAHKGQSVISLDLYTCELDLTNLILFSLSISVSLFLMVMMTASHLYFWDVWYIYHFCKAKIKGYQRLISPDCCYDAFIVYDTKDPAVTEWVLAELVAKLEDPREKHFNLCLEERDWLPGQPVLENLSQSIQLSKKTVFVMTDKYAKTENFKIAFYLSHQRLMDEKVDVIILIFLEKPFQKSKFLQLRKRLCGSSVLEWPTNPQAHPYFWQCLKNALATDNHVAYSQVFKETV
How it was run: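 Human PBMC plated at 2×10^5 cells/well, exposed 18 h to 10 μM compound; 0.25% DMSO vehicle control. Cytokine in culture supernatant quantified by ELISA. Means ± SD of triplicate, representative of three independent experiments; one-way ANOVA with Dunnett's multiple comparisons test.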

Row | SMILES | pEC50 [1] | Emax [2] [%] | Emax [3] [%] | pEC50 [4] | pEC50 [5] | pEC50 [6] | fold change (FC) [7]
1 | COCCOc1nc(N)c2nc(O)n(Cc3ccc(C(=O)NC4O[C@H](CO)[C@@H](O)[C@H](O)[C@@H]4O)cc3)c2n1 (stereo partly specified) | 6.52 | 121 | 116 | 6.60 | – | – | –
2 | COCCOc1nc(N)c2[nH]c(=O)n(Cc3ccc(C(=O)O)cc3)c2n1 | 6.36 | 100 | 100 | 6.60 | 5.67 | 5.68 | –
3 | COCCOc1nc(N)c2nc(O)n(Cc3ccc(C(=O)N[C@H]4[C@H](O)[C@H]5O[C@H]6[C@H](O)[C@@H](O)[C@@H](O[C@H]7[C@H](O)[C@@H](O)[C@@H](O[C@H]8[C@H](O)[C@@H](O)[C@@H](O[C@H]9[C@H](O)[C@@H](O)[C@@H](O[C@H]%10[C@H](O)[C@@H](O)[C@@H](O[C@H]%11[C@H](O)[C@@H](O)[C@@H](O[C@H]%12[C@H](O)[C@@H](O)[C@@H](O[C@@H]4[C@@H](CO)O5)O[C@@H]%12CO)O[C@@H]%11CO)O[C@@H]%10CO)O[C@@H]9CO)O[C@@H]8CO)O[C@@H]7CO)O[C@@H]6CO)cc3)c2n1 | 7.25 | 113 | 109 | 6.97 | – | – | –
4 | COCCOc1nc(N)c2nc(O)n(Cc3ccc(C(=O)N[C@H]4C(O)O[C@H](CO)[C@H](O)[C@@H]4O)cc3)c2n1 (stereo partly specified) | 6.68 | 83 | 139 | 6.82 | – | – | –
5 | COCCOc1nc(N)c2nc(O)n(Cc3ccc(C(=O)N[C@H]4C(O)O[C@H](CO)[C@@H](O)[C@@H]4O)cc3)c2n1 (stereo partly specified) | 6.62 | 103 | 139 | 6.63 | – | – | 2
6 | COCCOc1nc(N)c2nc(O)n(Cc3ccc(C(=O)NC[C@H]4O[C@@H]5O[C@H]6[C@H](O)[C@@H](O)[C@@H](O[C@H]7[C@H](O)[C@@H](O)[C@@H](O[C@H]8[C@H](O)[C@@H](O)[C@@H](O[C@H]9[C@H](O)[C@@H](O)[C@@H](O[C@H]%10[C@H](O)[C@@H](O)[C@@H](O[C@H]%11[C@H](O)[C@@H](O)[C@@H](O[C@H]4[C@H](O)[C@H]5O)O[C@@H]%11CO)O[C@@H]%10CO)O[C@@H]9CO)O[C@@H]8CO)O[C@@H]7CO)O[C@@H]6CO)cc3)c2n1 | 6.82 | 135 | 127 | 6.54 | – | – | –
7 | COCCOc1nc(N)c2nc(O)n(Cc3ccc(C(=O)NC4O[C@H](CO)[C@H](O)[C@H](O)[C@H]4O)cc3)c2n1 (stereo partly specified) | 6.59 | 115 | 118 | 6.50 | – | – | –
8 | COCCOc1nc(N)c2nc(O)n(Cc3ccc(C(=O)NC4O[C@H](CO)[C@@H](O)[C@H](O)[C@H]4O)cc3)c2n1 (stereo partly specified) | 6.70 | 87 | 118 | 6.64 | 6.31 | 6.04 | –
9 | COCCOc1nc(N)c2nc(O)n(Cc3ccc(C(=O)NC4O[C@H](CO)[C@@H](O[C@@H]5O[C@H](CO)[C@H](O)[C@H](O)[C@H]5O)[C@H](O)[C@H]4O)cc3)c2n1 (stereo partly specified) | 6.96 | 177 | 142 | 7.10 | – | – | –
10 | COCCOc1nc(N)c2nc(O)n(Cc3ccc(C(=O)NC[C@H]4O[C@@H]5O[C@H]6[C@H](O)[C@@H](O)[C@@H](O[C@H]7[C@H](O)[C@@H](O)[C@@H](O[C@H]8[C@H](O)[C@@H](O)[C@@H](O[C@H]9[C@H](O)[C@@H](O)[C@@H](O[C@H]%10[C@H](O)[C@@H](O)[C@@H](O[C@H]%11[C@H](O)[C@@H](O)[C@@H](O[C@H]%12[C@H](O)[C@@H](O)[C@@H](O[C@H]4[C@H](O)[C@H]5O)O[C@@H]%12CO)O[C@@H]%11CO)O[C@@H]%10CO)O[C@@H]9CO)O[C@@H]8CO)O[C@@H]7CO)O[C@@H]6CO)cc3)c2n1 | 6.97 | 97 | 130 | 6.88 | – | – | –
11 | COCCOc1nc(N)c2nc(O)n(Cc3ccc(C(=O)NC4O[C@H](CO)[C@@H](O[C@H]5O[C@H](CO)[C@@H](O)[C@H](O)[C@H]5O)[C@H](O)[C@H]4O)cc3)c2n1 (stereo partly specified) | 7.00 | 157 | 159 | 6.87 | 6.56 | 6.23 | 2
12 | COCCOc1nc(N)c2nc(O)n(Cc3ccc(C(=O)NC[C@H]4O[C@@H]5O[C@H]6[C@H](O)[C@@H](O)[C@@H](O[C@H]7[C@H](O)[C@@H](O)[C@@H](O[C@H]8[C@H](O)[C@@H](O)[C@@H](O[C@H]9[C@H](O)[C@@H](O)[C@@H](O[C@H]%10[C@H](O)[C@@H](O)[C@@H](O[C@H]4[C@H](O)[C@H]5O)O[C@@H]%10CO)O[C@@H]9CO)O[C@@H]8CO)O[C@@H]7CO)O[C@@H]6CO)cc3)c2n1 | 7.15 | 126 | 127 | 6.89 | – | – | –
